For assay [1], the target named is T1, C-C chemokine receptor type 2 (Homo sapiens, UniProt P41597). The assay is described as follows: Displacement of [125I]-CCL2 from human CCR2 receptor expressed in human U2OS cell membranes. In outline:
(§1)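 Membranes from U2OS cells stably expressing human CCR2 were used in a ¹²⁵I-CCL2 displacement binding assay. The cells were grown at 37 °C, 5% CO₂ in McCoy's 5a with 10% FCS plus G418, hygromycin and zeocin selection. Ki was derived from IC₅₀ by the Cheng–Prusoff equation. Weak binders are reported as percent displacement at 1 μM. n = 3.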
In general terms: Loss of bound radioactivity is the signal in a displacement assay; it reports binding, not function.
Target sequence in this assay (P41597 whole entry): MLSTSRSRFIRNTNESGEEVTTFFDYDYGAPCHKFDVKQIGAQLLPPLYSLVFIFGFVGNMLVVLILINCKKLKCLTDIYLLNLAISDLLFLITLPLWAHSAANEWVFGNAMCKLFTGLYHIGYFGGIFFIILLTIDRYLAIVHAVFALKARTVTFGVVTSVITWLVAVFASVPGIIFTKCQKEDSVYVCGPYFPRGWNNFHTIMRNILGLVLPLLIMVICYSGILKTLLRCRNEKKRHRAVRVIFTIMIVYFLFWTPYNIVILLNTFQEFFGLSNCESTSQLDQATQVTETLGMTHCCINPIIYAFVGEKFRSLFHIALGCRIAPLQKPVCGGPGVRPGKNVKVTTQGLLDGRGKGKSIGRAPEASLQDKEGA

Assay [2] deals with T1, C-C chemokine receptor type 2. Put plainly: Displacement of [3H]INCB3344 from human CCR2 receptor expressed in human U2OS cell membrane assessed as residence time.
Target sequence in this assay (P41597 whole entry, looked up): as the sequence (P41597 whole entry) above
Assay [3] shares this target. The assay is described as follows: Displacement of [3H]INCB3344 from human CCR2 receptor expressed in human U2OS cell membrane assessed as kinetic rate index at Ki by dual-point competition association assay relative to control.
Target sequence in this assay (P41597 whole entry, looked up): as the sequence (P41597 whole entry) above
For assay [4] the target is unchanged. Put plainly: Displacement of [125I]-CCL2 from human CCR2 receptor expressed in human U2OS cell membrane at 1 uM relative to control. It is filed as cell membranes. In outline: as §1
Target sequence in this assay (P41597 whole entry, looked up): as the sequence (P41597 whole entry) above

This note sets out measurements from ChEMBL document CHEMBL2424582, “Structure-kinetic relationships--an overlooked parameter in hit-to-lead optimization: a case of cyclopentylamines as chemokine receptor 2 antagonists” (J Med Chem, 2013).

By Ki is commonly meant a measure of affinity in units of concentration, obtained from inhibition or displacement. Read a low Ki as higher affinity. In turn, `CC(C)[C@]1(C(=O)NCc2cc(C(F)(F)F)cc(C(F)(F)F)c2)CC[C@@H](NCCc2ccccc2)C1` came in with a Ki in assay [1] of 2400 nM.
Take `CC(C)[C@]1(C(=O)NCc2cc(C(F)(F)F)cc(C(F)(F)F)c2)CC[C@@H](NC2CCCc3ccccc32)C1` (some centres undefined): the TIME in assay [2] worked out at 0.0933 h. This compound registered a Ki in assay [1] of 33 nM. Besides, the Ratio in assay [3] turned out to be 0.6.
For `CC(C)[C@]1(C(=O)NCc2cc(C(F)(F)F)cc(C(F)(F)F)c2)CC[C@@H](NC2CCc3ccc(C#N)cc32)C1` (some centres undefined), the Ki in assay [1] came out at 54 nM. Moreover, the Ratio in assay [3] came out at 0.6.
For `CC(C)[C@]1(C(=O)NCc2cc(C(F)(F)F)cc(C(F)(F)F)c2)CC[C@@H](NC2CCc3cc(O)ccc32)C1` (some centres undefined), in that order: 29 nM and 0.7.
As for `CC(C)[C@]1(C(=O)NCc2cc(C(F)(F)F)cc(C(F)(F)F)c2)CC[C@@H](NC2CCc3cc(Br)ccc32)C1` (single isomer, unassigned; diastereomer 1) [listing 1 of 2 here], the TIME in assay [2] was found to be 2.25 h.
Broadly, the inhibition is the relative decrease from the control value, in per cent. Lower therefore signals little suppression. For the compound `CC(C)[C@]1(C(=O)NCc2cc(C(F)(F)F)cc(C(F)(F)F)c2)CC[C@@H](NC2CCc3cc(F)ccc32)C1` (some centres undefined), the inhibition in assay [4] was found to be 30%.
`CC(C)[C@]1(C(=O)NCc2cc(C(F)(F)F)cc(C(F)(F)F)c2)CC[C@@H](NCCCc2ccccc2)C1` displayed a Ki in assay [1] of 134 nM.
On the same count and under the same terms, to `CC(C)[C@]1(C(=O)NCc2cc(C(F)(F)F)cc(C(F)(F)F)c2)CC[C@@H](NC2CCc3cc(Br)ccc32)C1` (mixture of isomers) [listing 1 of 2 here] belongs 7.2 nM.
As to `CC(C)[C@]1(C(=O)NCc2cc(C(F)(F)F)cc(C(F)(F)F)c2)CC[C@@H](NC2CCCCC2)C1`, the TIME in assay [2] worked out at 0.0317 h. For the same compound, the affinity in assay [1] corresponds to a Ki of 110 nM.
`Cc1ccc2c(c1)C(N[C@@H]1CC[C@@](C(=O)NCc3cc(C(F)(F)F)cc(C(F)(F)F)c3)(C(C)C)C1)CC2` (some centres undefined) registered a Ki in assay [1] of 55 nM. In assay [3], the Ratio is 0.8.
Turning to `CC(C)[C@]1(C(=O)NCc2cc(C(F)(F)F)cc(C(F)(F)F)c2)CC[C@@H](NC2CCc3cc(Cl)ccc32)C1` (some centres undefined), in assay [2], the TIME came to 0.933 h. The affinity in assay [1] corresponds to a Ki of 18 nM. Besides, in assay [3], the Ratio stood at 1.1.
Regarding `COc1ccc2c(c1)CCC2N[C@@H]1CC[C@@](C(=O)NCc2cc(C(F)(F)F)cc(C(F)(F)F)c2)(C(C)C)C1` (some centres undefined), the Ki in assay [1] was 6.1 nM. For the same compound, the Ratio in assay [3] was 0.6.
For `COc1cccc2c1CCCC2N[C@@H]1CC[C@@](C(=O)NCc2cc(C(F)(F)F)cc(C(F)(F)F)c2)(C(C)C)C1` (some centres undefined), in that order: 27 nM and 0.7.
As to `CC(C)[C@]1(C(=O)NCc2cc(C(F)(F)F)cc(C(F)(F)F)c2)CC[C@@H](NC2CCc3cc(Br)ccc32)C1` (single isomer, unassigned; diastereomer 1) [listing 2 of 2 here], affinity in assay [1] was put at a Ki of 3.6 nM.
Take `CC(C)[C@]1(C(=O)NCc2cc(C(F)(F)F)cc(C(F)(F)F)c2)CC[C@@H](NC2CCc3c(C#N)cccc32)C1` (some centres undefined): the Ki in assay [1] stood at 70 nM. The Ratio in assay [3] is 0.8.
Turning to `CC(C)[C@]1(C(=O)NCc2cc(C(F)(F)F)cc(C(F)(F)F)c2)CC[C@@H](NC2CCCc3c(O)cccc32)C1` (some centres undefined), the Ki in assay [1] was determined as 35 nM. Moreover, the Ratio in assay [3] is 0.8.
In the case of `CC(C)[C@]1(C(=O)NCc2cc(C(F)(F)F)cc(C(F)(F)F)c2)CC[C@@H](NC2CCc3cc(Br)ccc32)C1` (stereo in doubt; 22b) [listing 1 of 2 here], the affinity in assay [1] corresponds to a Ki of 289 nM.
As for `CC(C)[C@]1(C(=O)NCc2cc(C(F)(F)F)cc(C(F)(F)F)c2)CC[C@@H](NC2CCc3c(O)cccc32)C1` (some centres undefined), in assay [1], the Ki turned out to be 86 nM. Besides, in assay [3], the Ratio is 0.6.
As to `CC(C)[C@]1(C(=O)NCc2cc(C(F)(F)F)cc(C(F)(F)F)c2)CC[C@@H](NC2CCSCC2)C1`, the TIME in assay [2] was 0.0717 h. The Ki in assay [1] was determined as 31 nM.
Compound `CC(C)[C@]1(C(=O)NCc2cc(C(F)(F)F)cc(C(F)(F)F)c2)CC[C@@H](NC2CCCc3c(C(=O)O)cccc32)C1` (some centres undefined) gave an inhibition in assay [4] of 0%.
`COc1ccc2c(c1OC)CCC2N[C@@H]1CC[C@@](C(=O)NCc2cc(C(F)(F)F)cc(C(F)(F)F)c2)(C(C)C)C1` (some centres undefined) returned a Ki in assay [1] of 130 nM.
The compound `CC(C)[C@]1(C(=O)NCc2cc(C(F)(F)F)cc(C(F)(F)F)c2)CC[C@@H](NC2CCc3c(N)cccc32)C1` (some centres undefined) displayed a Ki in assay [1] of 43 nM. Further, the Ratio in assay [3] is 0.8.
`CC(C)[C@]1(C(=O)NCc2cc(C(F)(F)F)cc(C(F)(F)F)c2)CC[C@@H](NC2CCc3cc(Br)ccc32)C1` (stereo in doubt; 22b) [listing 2 of 2 here]: the TIME in assay [2] was determined as 1.28 h.
With `CC(C)[C@]1(C(=O)NCc2cc(C(F)(F)F)cc(C(F)(F)F)c2)CC[C@@H](NC2CCc3cc(Br)ccc32)C1` (mixture of isomers) [listing 2 of 2 here], the TIME in assay [2] stood at 1.57 h. For the same compound, the Ratio in assay [3] is 1.1.
`CC(C)[C@]1(C(=O)NCc2cc(C(F)(F)F)cc(C(F)(F)F)c2)CC[C@@H](NC2CCc3ccc(Cl)cc32)C1` (some centres undefined) displayed an inhibition in assay [4] of 28%.
Take `CC(C)[C@]1(C(=O)NCc2cc(C(F)(F)F)cc(C(F)(F)F)c2)CC[C@@H](NC2CCOCC2)C1`: in assay [2], the TIME was 0.04 h. In assay [1], this compound returned a Ki of 6.8 nM.
`Cc1cccc2c1CCC2N[C@@H]1CC[C@@](C(=O)NCc2cc(C(F)(F)F)cc(C(F)(F)F)c2)(C(C)C)C1` (some centres undefined) came in with an inhibition in assay [4] of 26%.
Still for that read-out and setting: under `CC(C)[C@]1(C(=O)NCc2cc(C(F)(F)F)cc(C(F)(F)F)c2)CC[C@@H](NC2CCCc3c(Br)cccc32)C1` (some centres undefined) stands 48%.
In turn, `COc1cc2c(cc1OC)C(N[C@@H]1CC[C@@](C(=O)NCc3cc(C(F)(F)F)cc(C(F)(F)F)c3)(C(C)C)C1)CC2` (some centres undefined) had a Ki in assay [1] of 3.9 nM. For the same compound, the Ratio in assay [3] was 0.7.
Take `COc1cccc2c1CCC2N[C@@H]1CC[C@@](C(=O)NCc2cc(C(F)(F)F)cc(C(F)(F)F)c2)(C(C)C)C1` (some centres undefined): the inhibition in assay [4] came to 30%.
As to `CC(C)[C@]1(C(=O)NCc2cc(C(F)(F)F)cc(C(F)(F)F)c2)CC[C@@H](NCc2ccccc2)C1`, in assay [1], the affinity corresponds to a Ki of 437 nM.
Regarding `CC(C)[C@]1(C(=O)NCc2cc(C(F)(F)F)cc(C(F)(F)F)c2)CC[C@@H](NC2CCc3ccccc32)C1` (some centres undefined), in assay [2], the TIME amounted to 0.158 h. In assay [1], the Ki came to 50 nM. The Ratio in assay [3] worked out at 0.7.
On to `CC(C)[C@]1(C(=O)NCc2cc(C(F)(F)F)cc(C(F)(F)F)c2)CC[C@@H](NC2CCc3cc4c(cc32)OCO4)C1` (some centres undefined), for which the affinity in assay [1] corresponds to a Ki of 6.3 nM. In assay [3], the Ratio is 0.6.
